Paper PMC9253162 (Bioactive Materials, 2022)

Key:
E. coli (ATCC-25922) = assay: MIC, turbidity-based broth dilution assay; assay type: cell-based, Escherichia coli; conditions: 2–7 × 10^5 CFU/mL, 37 °C, 190 rpm, 16 h
Outline: (§1)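 Turbidity-based broth dilution at 2–7 × 10^5 CFU/mL, shaken at 190 rpm and 37 °C for 16 h, with Polymyxin-B as positive control. For the selectivity index (HC50/MIC), hemolysis was measured on mouse red blood cells. Triton X-100 set 100% lysis, and RBCs in PBS gave the background that was subtracted. HC50 was taken as the concentration causing 50% hemolysis.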

[1] = tested on: P. aeruginosa (ATCC-27853); assay: MIC, turbidity-based broth dilution assay; assay type: cell-based, Pseudomonas aeruginosa; conditions: 2–7 × 10^5 CFU/mL, 37 °C, 190 rpm, 16 h
Outline: as §1

Polymyxin-B
Minimum Inhibitory Concentration E. coli (E. coli (ATCC-25922)): <0.5 µg/mL
Minimum Inhibitory Concentration P. aeruginosa [1]: 1.0 µg/mL
